Screens: PubChem BioAssay, Sanford-Burnham Center for Chemical Genomics
Diaphorase act = counter-screen for diaphorase-based assays: diaphorase activators and chemical reducers; Diaphorase/resazurin coupled assay, resorufin fluorescence, 16 min; active compounds read high; 1 = vehicle wells, 0 = NADH-free wells; activation factor at 20 µM; hit rate 0.005% among 190,000; AID 1229;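 active = diaphorase activity raised at least twofold by the compound at 20 µM; inactive = activation factor below 2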
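Material: Purified diaphorase enzyme from Clostridium kluyveri | Buffer or medium: 50 mM HEPES pH 7.4 with 4.542 mM MgCl2, 0.005% Tween 20 | Times: 16 min enzyme reaction, ambient temperature | Signal: Red resorufin fluorescence at 544/590 nm excitation/emission | Measure: Increased resorufin signal from activators or reducing compounds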
FLuc inh counter = counter-screen for luciferase assay inhibitors: firefly luciferase inhibition. P08659. ATPLite firefly luciferase biochemical luminescence, 10 min. inhibition, % at 10 µM. hit rate 1.5% among 200,000;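 active = inhibition above about 50% when tested at 10 µM, limit read from the data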
Target sequence (P08659 whole entry, looked up): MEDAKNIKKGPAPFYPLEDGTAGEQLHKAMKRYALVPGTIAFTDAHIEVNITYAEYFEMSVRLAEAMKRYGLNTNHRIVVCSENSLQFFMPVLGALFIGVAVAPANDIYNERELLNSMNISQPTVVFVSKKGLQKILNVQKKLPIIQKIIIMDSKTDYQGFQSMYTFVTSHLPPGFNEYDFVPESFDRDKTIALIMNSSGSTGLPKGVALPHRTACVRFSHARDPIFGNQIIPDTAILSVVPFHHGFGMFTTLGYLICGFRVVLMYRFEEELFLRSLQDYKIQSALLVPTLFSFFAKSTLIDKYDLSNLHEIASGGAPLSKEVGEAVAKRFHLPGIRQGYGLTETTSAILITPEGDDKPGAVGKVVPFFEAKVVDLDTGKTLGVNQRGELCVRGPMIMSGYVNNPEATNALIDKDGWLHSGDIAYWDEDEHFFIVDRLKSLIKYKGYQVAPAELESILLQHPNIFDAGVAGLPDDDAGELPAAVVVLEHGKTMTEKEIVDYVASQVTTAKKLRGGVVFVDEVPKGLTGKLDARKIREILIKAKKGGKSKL
PMI activator = phosphomannose isomerase (human) activation; activation factor at 20 µM; AID 1214; purified human PMI, coupled resazurin fluorescence, 20 min; active compounds read high; 1 = vehicle control, 0 substrate-free wells; hit rate 0.005% among 190,000;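 active = activation factor of 2 or more at 20 µM, relative to plate controls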
FLuc act counter = firefly luciferase counter-screen for stimulation assays; ATPlite luciferase biochemical, luminescence, 10 min; 0 = ATP-free wells, 1 = DMSO control; P08659; activation factor at 10 µM; 200,000 tested, under 10 active;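 active = luciferase activation factor, scaled between plate controls, of at least 2 with compound at 10 µM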
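assay system = Luciferase/luciferin detection reagent, cell-free biochemical luciferase assay | also added = ATP substrate | times = 10 min post-reagent at room temperature | measured by = luminescence from luciferase reaction | measure = luciferase activation, seen as luminescence increase over controls | benchmarks = low control with PBS replacing ATP, high control enzyme plus ATP without compound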
Diaph inh CS = diaphorase inhibition or chemical oxidation counter-screen; diaphorase resazurin-to-resorufin fluorescence, NADH, 16 min; bacterial (C. kluyveri) enzyme, not human; inhibition, % at 20 µM; hit rate 0.69% among 190,000; AID 1217;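 active = primary screen inhibition at 20 µM above a set limit, cut at about 50% in these data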;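 note: plate controls were DMSO with full reaction for no effect and wells lacking NADH for full effect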
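Assay system: diaphorase enzyme from Clostridium kluyveri; Input: enzyme working solution with 0.14 U/mL diaphorase; Timing: 16 min at room temperature; Technique: resorufin fluorescence, excitation 544 nm, emission 590 nm; Benchmarks: positive control minus NADH, DMSO neutral control.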
PMI act satM6P = PMI (human) activation, high substrate. coupled PMI enzyme assay, resazurin fluorescence, 20 min; active compounds read high; 1 = untreated enzyme, 0 = substrate-free blank. P34949. hit rate 0.34% among 190,000. activation factor at 20 µM;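 active = activation factor of 2 or more at 20 µM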
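test system = human PMI in coupled enzyme assay | medium = HEPES-buffered pH 7.4 with magnesium and detergent | also added = 1.0 mM mannose-6-phosphate substrate with 0.22 mM NADP+ | compound = 20 µM single dose | times = 20 min incubation at room temperature | measured by = resorufin fluorescence (Ex 544/Em 590 nm) from resazurin via diaphorase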
Starred values were filed as active, the others as inactive. In the library only some 2.5% were active in any assay of this set; here they are far more common.

SMILES | Diaphorase act | FLuc inh counter | PMI activator | FLuc act counter | Diaph inh CS | PMI act satM6P
Cc1nnc(SCC(=O)Nc2cc(-c3cc(C)c(C)cc3C)nn2-c2ccccc2)s1 | 0.8 | -6 | 0.9 | 1.1 | 23 | 0.9
COc1ccc(C(=O)/C=C/c2ccc(O)cc2)cc1 | 0.7 | 55* | 0.9 | 0.4 | 25 | 0.9
CCOC(=O)C1(CCOC)CCN(C(=O)c2ccccc2-c2cccc(C)c2)CC1 | 0.9 | -11 | 1.3 | 1.1 | 5 | 1.2
COc1ccc(-n2c(NC(=O)c3ccc(Br)o3)c(C#N)c3nc4ccccc4nc32)cc1 | 0.4 | -5 | 0.6 | 1 | 63* | 0.3
O=C(CN1C(=O)NC2(CCCC2)C1=O)Nc1ccccc1F | 0.9 | -2 | 0.9 | 1 | 15 | 0.9
CCC(C)(C)NC(=O)C1CCN(c2nc(OC)nc(OC)n2)CC1 | 0.9 | -1 | 1.1 | 1 | 5 | 1.1
CCOC(=O)c1ccc(OCC(=O)c2ccc(O)cc2O)cc1 | 0.8 | 59* | 0.9 | 0.4 | 21 | 0.9
Cn1c(CCNC(=O)c2ccco2)nc2cc(NC(=O)c3ccco3)ccc21 | 0.9 | 18 | 1 | 0.8 | 8 | 0.9
CCC/C=C(\CCC)C(NS(=O)(=O)c1cccc2cccnc12)c1ccc(C(=O)OC)cc1 (configuration not stated) | 0.7 | 6 | 1 | 0.9 | 26 | 0.9
Fc1ccc(-c2cnn3c(-c4cccs4)ccnc23)cc1 | 1.2 | 83* | 1.1 | 0.2 | -18 | 1.1
c1ccc(-c2cn3nc(-c4ccccc4)cnc3n2)cc1 | 0.9 | 37 | 1.8 | 0.6 | 7 | 2.6*
c1ccc(COc2ccc(CNn3cnnc3)cc2)cc1 | 1.1 | 1 | 1 | 1 | -5 | 1
O=[N+]([O-])c1ccc(COc2cccc(CNc3ccc(Br)cc3)c2)cc1 | 0.8 | -2 | 0.8 | 1 | 21 | 0.8
COc1ccccc1N1CCN(C(=O)COc2ccc(S(=O)(=O)NC(C)(C)C)cc2)CC1 | 0.9 | -10 | 1 | 1.1 | 8 | 1.1
COCCn1c(SCC(=O)Nc2ccc(Cl)cn2)nc2ccccc21 | 0.9 | -2 | 1 | 1 | 13 | 1
COc1ccc(-n2nc(C(=O)NCC(=O)N3CCN(c4ccccn4)CC3)c3ccccc3c2=O)cc1 | 0.8 | 68* | 1 | 0.3 | 16 | 0.9
Brc1ccccc1-n1nnc(-c2nccs2)n1 | 0.9 | 51* | 0.9 | 0.5 | 10 | 1
CC(=O)Nc1nc2ccccc2[nH]1 | 0.9 | -2 | 1 | 1 | 9 | 0.9
O=C(Nc1nc2ccc(S(=O)(=O)N3CCCCC3)cc2s1)c1cccnc1 | 0.9 | -4 | 1.3 | 1 | 7 | 1.4
O=C1CCCC2=C1C(c1ccco1)Nc1ccc(C(=O)c3ccccc3)cc1N2 (configuration not stated) | 0.3 | -4 | 1.2 | 1 | 68* | 1.3
CC(/C=N/NC(=O)c1cccnc1)=C\c1ccccc1 | 1.1 | 65* | 1 | 0.4 | -7 | 0.5
CCOC(=O)c1c(NC(=O)C2C3CCC(O3)C2C(=O)O)sc2c1CCC(CC)C2 (configuration not stated) | 0.5 | -7 | 1 | 1.1 | 55* | 1
CSc1ccc(C(=O)/C=C/c2ccc(N)cc2)cc1 | 0.9 | 90* | 1 | 0.1 | 7 | 0.9
COc1ccc(Cn2c(N)c(C#N)c3nc4ccccc4nc32)cc1 | 0.9 | -7 | 0.8 | 1.1 | 8 | 0.8
O=C(Nc1ccc(-c2nnn(CC(=O)N3CCN(C(=O)c4ccco4)CC3)n2)cc1)c1ccccc1F | 0.9 | 56* | 0.9 | 0.4 | 9 | 0.9
O=C(CSc1ccc(-c2ccco2)nn1)N1CCCC1 | 0.8 | 3 | 1 | 1 | 24 | 0.9
Nc1n[nH]c(-c2ccccc2)c1-c1ccccc1 | 0.8 | -5 | 1 | 1.1 | 24 | 0.9
